Experimental data taken from ChEMBL document CHEMBL1148787, “Novel substituted (pyridin-3-yl)phenyloxazolidinones: antibacterial agents with reduced activity against monoamine oxidase A and increased solubility” (J Med Chem, 2007).
Values after ≈ are worked out from the molar mass of the structure shown.

Assays:
[1] = system: Streptococcus pneumoniae; experiment: Antibacterial activity against penicillin-susceptible Streptococcus pneumoniae AP671401; assay type: functional
Procedure, shortened: (§1)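 CLSI broth microdilution, 64 to 0.06 µg/mL, 2% DMSO final. Media: S. aureus, Mueller Hinton broth; H. influenzae, MHB plus 0.5% yeast extract, 15 µg/mL hematin, 1.5 µg/mL NAD; S. pneumoniae, MHB plus 0.65% lysed horse blood. 35 °C, aerobic (S. aureus) or 5% CO2.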

[2] = system: Streptococcus pneumoniae; experiment: Antibacterial activity against linezolid-resistant Streptococcus pneumoniae; assay type: functional
Procedure, shortened: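 Broth microdilution per CLSI guidelines. Compounds were dissolved in 100% DMSO and diluted to 2% DMSO (v/v), 64 to 0.06 µg/mL, in 2.2% (w/v) Mueller Hinton broth with 0.65% (v/v) lysed horse blood. Plates were incubated at 35 °C in 5% CO2 and read at 620 nm.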

[3] = biological target: T1, Amine oxidase [flavin-containing] A (Homo sapiens, UniProt P21397); experiment: Inhibition of human liver MAOA expressed in yeast
T1 sequence (P21397 whole entry): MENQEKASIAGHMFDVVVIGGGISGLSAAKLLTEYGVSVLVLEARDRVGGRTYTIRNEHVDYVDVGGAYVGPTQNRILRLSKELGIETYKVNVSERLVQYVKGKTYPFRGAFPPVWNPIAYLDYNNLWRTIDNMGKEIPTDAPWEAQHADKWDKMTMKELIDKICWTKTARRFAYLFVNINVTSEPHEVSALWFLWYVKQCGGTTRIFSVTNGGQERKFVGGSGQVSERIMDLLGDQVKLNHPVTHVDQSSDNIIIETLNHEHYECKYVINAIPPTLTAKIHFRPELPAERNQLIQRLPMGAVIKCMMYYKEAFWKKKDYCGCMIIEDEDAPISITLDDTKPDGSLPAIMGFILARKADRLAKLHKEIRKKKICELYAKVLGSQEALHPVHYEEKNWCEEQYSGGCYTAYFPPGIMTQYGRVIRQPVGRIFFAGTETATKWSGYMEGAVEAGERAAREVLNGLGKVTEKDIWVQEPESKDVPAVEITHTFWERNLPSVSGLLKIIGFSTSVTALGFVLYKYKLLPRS

[4] = system: Haemophilus influenzae; experiment: Antibacterial activity against Haemophilus influenzae ATCC 51907; assay type: functional; procedure, shortened: as §1
[5] = Solubility by nephelometric analysis; assay type: physicochemical
Procedure, shortened: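 Nephelometry after diluting compounds into the MAO-A assay mixture (100 mM potassium phosphate, pH 7.4).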

[6] = system: Staphylococcus aureus; experiment: Antibacterial activity against methicillin-susceptible Staphylococcus aureus AP601055; assay type: functional; procedure, shortened: as §1
[7] = organism: Homo sapiens; experiment: Protein binding in human plasma; conditions: read-out: PPB (converted)
[8] = biological target: Cytochrome P450 2C9 (Homo sapiens, UniProt P11712); experiment: Inhibition of human recombinant CYP2C9; assay type: ADME
Sequence of Cytochrome P450 2C9 (P11712 whole entry): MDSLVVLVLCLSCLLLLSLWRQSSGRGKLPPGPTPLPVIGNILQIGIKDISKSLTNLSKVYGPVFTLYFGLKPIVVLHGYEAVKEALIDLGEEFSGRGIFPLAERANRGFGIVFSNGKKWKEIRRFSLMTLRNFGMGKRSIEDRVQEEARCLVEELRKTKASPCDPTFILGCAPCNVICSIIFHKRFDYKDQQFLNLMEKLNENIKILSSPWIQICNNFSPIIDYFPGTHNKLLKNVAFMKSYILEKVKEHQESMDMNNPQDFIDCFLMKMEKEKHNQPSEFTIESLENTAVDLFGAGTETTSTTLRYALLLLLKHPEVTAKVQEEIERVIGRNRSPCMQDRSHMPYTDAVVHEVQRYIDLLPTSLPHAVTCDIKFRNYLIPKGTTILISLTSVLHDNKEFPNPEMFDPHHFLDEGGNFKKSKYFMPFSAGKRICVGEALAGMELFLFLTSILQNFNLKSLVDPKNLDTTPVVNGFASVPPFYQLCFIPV
Procedure, shortened: (§2)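 Recombinant human P450s, compound at 0.2-20 µM; fluorogenic substrates: 3-cyano-7-ethoxycoumarin (1A2), 7-methoxy-4-trifluoromethylcoumarin (2C9, 2C19), 7-methoxy-4-(aminomethyl)coumarin (2D6). Fluorescence detection; IC50 determined.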

[9] = biological target: Cytochrome P450 2C19 (Homo sapiens, UniProt P33261); experiment: Inhibition of human recombinant CYP2C19; assay type: ADME; procedure, shortened: as §2
Sequence of Cytochrome P450 2C19 (P33261 whole entry): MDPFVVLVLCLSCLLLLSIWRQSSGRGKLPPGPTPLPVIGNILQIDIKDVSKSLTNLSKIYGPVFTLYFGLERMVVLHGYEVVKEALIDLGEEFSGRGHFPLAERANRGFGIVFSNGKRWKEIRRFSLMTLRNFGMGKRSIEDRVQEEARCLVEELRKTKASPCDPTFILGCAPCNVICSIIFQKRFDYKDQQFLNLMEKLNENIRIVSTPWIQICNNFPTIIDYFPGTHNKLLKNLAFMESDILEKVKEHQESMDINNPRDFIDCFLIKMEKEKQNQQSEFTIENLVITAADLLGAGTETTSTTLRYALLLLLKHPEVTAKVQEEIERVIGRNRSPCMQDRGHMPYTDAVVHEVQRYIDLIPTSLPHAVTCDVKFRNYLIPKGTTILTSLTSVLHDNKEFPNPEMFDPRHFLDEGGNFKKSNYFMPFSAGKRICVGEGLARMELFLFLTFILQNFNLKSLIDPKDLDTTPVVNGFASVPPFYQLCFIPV

[10] = biological target: Cytochrome P450 3A4 (Homo sapiens, UniProt P08684); experiment: Inhibition of human recombinant CYP3A4; assay type: ADME
Sequence of Cytochrome P450 3A4 (P08684 whole entry): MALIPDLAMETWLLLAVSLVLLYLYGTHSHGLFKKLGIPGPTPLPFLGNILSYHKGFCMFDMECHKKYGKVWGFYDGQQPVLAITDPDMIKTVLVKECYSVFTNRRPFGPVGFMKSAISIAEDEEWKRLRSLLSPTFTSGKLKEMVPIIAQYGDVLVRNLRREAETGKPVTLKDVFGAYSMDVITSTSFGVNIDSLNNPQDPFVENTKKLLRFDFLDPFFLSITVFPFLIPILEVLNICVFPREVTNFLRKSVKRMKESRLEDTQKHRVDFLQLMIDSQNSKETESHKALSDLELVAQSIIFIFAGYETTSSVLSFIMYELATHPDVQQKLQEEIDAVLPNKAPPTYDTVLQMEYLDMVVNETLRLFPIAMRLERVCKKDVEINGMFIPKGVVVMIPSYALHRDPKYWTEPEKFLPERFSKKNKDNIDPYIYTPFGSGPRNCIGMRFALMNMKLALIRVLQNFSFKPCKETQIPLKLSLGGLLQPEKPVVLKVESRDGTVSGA

[11] = biological target: T2, Cytochrome P450 1A2 (Homo sapiens, UniProt P05177); experiment: Inhibition of human recombinant CYP1A2; assay type: ADME; procedure, shortened: as §2
T2 sequence (P05177 whole entry): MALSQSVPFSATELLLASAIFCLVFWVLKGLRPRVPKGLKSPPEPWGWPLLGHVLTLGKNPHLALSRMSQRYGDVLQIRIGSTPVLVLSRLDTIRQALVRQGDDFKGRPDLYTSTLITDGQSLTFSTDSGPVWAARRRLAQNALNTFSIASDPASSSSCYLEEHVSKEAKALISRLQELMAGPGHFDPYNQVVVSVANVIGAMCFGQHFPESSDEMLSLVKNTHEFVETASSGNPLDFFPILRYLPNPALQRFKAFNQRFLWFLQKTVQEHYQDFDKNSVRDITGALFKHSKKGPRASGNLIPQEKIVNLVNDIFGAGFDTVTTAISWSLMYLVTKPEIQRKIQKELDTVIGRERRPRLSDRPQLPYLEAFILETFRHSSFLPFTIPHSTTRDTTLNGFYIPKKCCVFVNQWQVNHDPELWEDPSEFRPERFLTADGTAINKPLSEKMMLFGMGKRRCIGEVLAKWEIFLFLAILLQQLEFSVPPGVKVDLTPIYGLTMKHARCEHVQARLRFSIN

[12] = Clearance in Wistar rat at 10 mg/kg, iv; assay type: ADME, organism-based; parameters: dose 10 mg/kg, route intravenous; conditions: in vivo
Procedure, shortened: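 Groups of three Wistar Han rats; bolus injection via cannulated jugular vein at 2 or 10 mg/kg. Serial 200 µL whole-blood samples at time intervals; plasma levels by LC-MS/MS; parameters by noncompartmental analysis.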

[13] = biological target: Cytochrome P450 2D6 (Homo sapiens, UniProt P10635); experiment: Inhibition of human recombinant CYP2D6; assay type: ADME; procedure, shortened: as §2
Sequence of Cytochrome P450 2D6 (P10635 whole entry): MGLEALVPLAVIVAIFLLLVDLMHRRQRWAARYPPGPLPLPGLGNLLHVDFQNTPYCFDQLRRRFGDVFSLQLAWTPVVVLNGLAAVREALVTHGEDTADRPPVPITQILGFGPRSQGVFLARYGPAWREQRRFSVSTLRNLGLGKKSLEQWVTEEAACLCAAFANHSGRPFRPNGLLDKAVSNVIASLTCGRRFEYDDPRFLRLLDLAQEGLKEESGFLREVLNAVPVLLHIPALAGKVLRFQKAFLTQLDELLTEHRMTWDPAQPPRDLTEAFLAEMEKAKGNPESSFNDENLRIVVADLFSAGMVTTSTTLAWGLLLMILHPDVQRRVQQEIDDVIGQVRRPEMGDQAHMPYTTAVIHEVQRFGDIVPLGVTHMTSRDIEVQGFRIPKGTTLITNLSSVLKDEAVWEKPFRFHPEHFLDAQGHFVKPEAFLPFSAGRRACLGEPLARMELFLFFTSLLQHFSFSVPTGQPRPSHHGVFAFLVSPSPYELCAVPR

SMILES | MIC [1] [µg/mL] | MIC [2] [µg/mL] | Ki [3] [µM] | MIC [4] [µg/mL] | solubility kinetic [5] [µM] | MIC [6] [µg/mL] | fraction unbound [7] | IC50 [8] [µM] | IC50 [9] [µM] | IC50 [10] [µM] | IC50 [11] [µM] | clearance [12] [mL/min/kg] | IC50 [13] [µM]
CO[C@@H](C)c1ccc(-c2ccc(N3C[C@H](Cn4ccnn4)OC3=O)cc2F)cn1 | 0.25 (≈ 0.629 µM) | 4 (≈ 10.1 µM) | 2.5 | 16 (≈ 40.3 µM) | > 400 | 1 (≈ 2.52 µM) | – | – | – | – | – | – | –
CC(C)(O)c1ccc(-c2ccc(N3C[C@H](Cn4ccnn4)OC3=O)cc2F)cn1 | 0.25 (≈ 0.629 µM) | 2 (≈ 5.03 µM) | 6 | 8 (≈ 20.1 µM) | 200 (≈ 79.5 µg/mL) | 1 (≈ 2.52 µM) | – | – | – | – | – | – | –
O=C1O[C@@H](Cn2ccnn2)CN1c1ccc(-c2ccc(C(O)C3CCNCC3)nc2)c(F)c1 (stereo partly specified) | 4 (≈ 8.84 µM) | 32 (≈ 70.7 µM) | 136 | 64 (≈ 141 µM) | > 400 | 64 (≈ 141 µM) | – | – | – | – | – | – | –
CC(C)NCC(O)c1ccc(-c2ccc(N3C[C@H](Cn4ccnn4)OC3=O)cc2F)cn1 (stereo partly specified) | 0.5 (≈ 1.14 µM) | 2 (≈ 4.54 µM) | > 178 | 4 (≈ 9.08 µM) | > 400 | 4 (≈ 9.08 µM) | – | – | – | – | – | – | –
CN(C)CC(O)c1ccc(-c2ccc(N3C[C@H](Cn4ccnn4)OC3=O)cc2F)cn1 (stereo partly specified) | 0.25 (≈ 0.586 µM) | 2 (≈ 4.69 µM) | > 178 | 4 (≈ 9.38 µM) | > 400 | 4 (≈ 9.38 µM) | – | – | – | – | – | – | –
CC(=O)c1ccc(-c2ccc(N3C[C@H](Cn4ccnn4)OC3=O)cc2F)cn1 | < 0.06 | 0.5 (≈ 1.31 µM) | 0.7 | 2 (≈ 5.24 µM) | 50 (≈ 19.1 µg/mL) | 0.25 (≈ 0.656 µM) | – | – | – | – | – | – | –
O=C(c1ccc(-c2ccc(N3C[C@H](Cn4ccnn4)OC3=O)cc2F)cn1)C1CNC1 | 1 (≈ 2.37 µM) | 4 (≈ 9.47 µM) | 4.5 | 16 (≈ 37.9 µM) | 200 (≈ 84.5 µg/mL) | 8 (≈ 18.9 µM) | – | – | – | – | – | – | –
O=C(Cn1ccnc1)c1ccc(-c2ccc(N3C[C@H](Cn4ccnn4)OC3=O)cc2F)cn1 | – | 0.5 (≈ 1.12 µM) | > 12 | 2 (≈ 4.47 µM) | 12.5 (≈ 5.59 µg/mL) | 0.25 (≈ 0.559 µM) | – | – | – | – | – | – | –
COCc1ccc(-c2ccc(N3C[C@H](Cn4ccnn4)OC3=O)cc2F)cn1 | 0.13 (≈ 0.339 µM) | 1 (≈ 2.61 µM) | 1.7 | 4 (≈ 10.4 µM) | 100 (≈ 38.3 µg/mL) | 0.5 (≈ 1.3 µM) | – | – | – | – | – | – | –
CO[C@H](C)c1ccc(-c2ccc(N3C[C@H](Cn4ccnn4)OC3=O)cc2F)cn1 | 0.25 (≈ 0.629 µM) | 2 (≈ 5.03 µM) | 3 | 8 (≈ 20.1 µM) | > 400 | 1 (≈ 2.52 µM) | – | – | – | – | – | – | –
CN1CCN(CCCC(=O)c2ccc(-c3ccc(N4C[C@H](Cn5ccnn5)OC4=O)cc3F)cn2)CC1 | < 0.06 | 0.5 (≈ 0.985 µM) | 10.5 | 8 (≈ 15.8 µM) | > 400 | 1 (≈ 1.97 µM) | 0.5 | – | – | – | – | – | –
O=C(CCCN1CCOCC1)c1ccc(-c2ccc(N3C[C@H](Cn4ccnn4)OC3=O)cc2F)cn1 | 0.13 (≈ 0.263 µM) | 0.5 (≈ 1.01 µM) | – | 4 (≈ 8.09 µM) | 100 (≈ 49.5 µg/mL) | 0.5 (≈ 1.01 µM) | 0.35 | – | – | – | – | – | –
Cc1cn(CC(=O)c2ccc(-c3ccc(N4C[C@H](Cn5ccnn5)OC4=O)cc3F)cn2)cn1 | < 0.06 | 0.5 (≈ 1.08 µM) | > 5.6 | 2 (≈ 4.33 µM) | 12.5 (≈ 5.77 µg/mL) | 0.5 (≈ 1.08 µM) | 0.31 | > 20 | > 20 | > 20 | > 20 | > 100 | > 20
CN1CCN(CCCC(O)c2ccc(-c3ccc(N4C[C@H](Cn5ccnn5)OC4=O)cc3F)cn2)CC1 (stereo partly specified) | 0.25 (≈ 0.491 µM) | 1 (≈ 1.96 µM) | 41 | 8 (≈ 15.7 µM) | > 400 | 2 (≈ 3.92 µM) | – | – | – | – | – | – | –
O=C1O[C@@H](Cn2ccnn2)CN1c1ccc(-c2ccc(C(O)CN3CCOCC3)nc2)c(F)c1 (stereo partly specified) | 0.25 (≈ 0.534 µM) | 2 (≈ 4.27 µM) | – | 4 (≈ 8.54 µM) | > 400 | 1 (≈ 2.13 µM) | 0.67 | – | – | – | – | – | –
CC(C)C(O)c1ccc(-c2ccc(N3C[C@H](Cn4ccnn4)OC3=O)cc2F)cn1 (stereo partly specified) | 0.25 (≈ 0.608 µM) | 2 (≈ 4.86 µM) | 11.3 | 16 (≈ 38.9 µM) | > 400 | 0.5 (≈ 1.22 µM) | – | – | – | – | – | – | –
O=C1O[C@@H](Cn2ccnn2)CN1c1ccc(-c2cccnc2)c(F)c1 | < 0.06 | 1 (≈ 2.95 µM) | < 0.3 | 2 (≈ 5.89 µM) | 12.5 (≈ 4.24 µg/mL) | 0.25 (≈ 0.737 µM) | – | > 20 | > 20 | 6.8 | > 20 | – | 6.6
O=C1O[C@@H](Cn2ccnn2)CN1c1ccc(-c2ccc(CO)nc2)c(F)c1 | 0.13 (≈ 0.352 µM) | 1 (≈ 2.71 µM) | – | 1 (≈ 2.71 µM) | 100 (≈ 36.9 µg/mL) | 0.25 (≈ 0.677 µM) | – | > 20 | > 20 | > 20 | > 20 | – | > 20
C[C@@H](O)c1ccc(-c2ccc(N3C[C@H](Cn4ccnn4)OC3=O)cc2F)cn1 | < 0.06 | 1 (≈ 2.61 µM) | 4.3 | 2 (≈ 5.22 µM) | > 400 | 0.25 (≈ 0.652 µM) | – | – | – | – | – | – | –
O=C1O[C@@H](Cn2ccnn2)CN1c1ccc(-c2ccc(C(O)C3CNC3)nc2)c(F)c1 (stereo partly specified) | 16 (≈ 37.7 µM) | > 64 | 58 | 64 (≈ 151 µM) | > 400 | 64 (≈ 151 µM) | – | – | – | – | – | – | –
